Measurements: ChEMBL document CHEMBL3596131, “Discovery of a novel trans-1,4-dioxycyclohexane GPR119 agonist series” (Bioorg Med Chem Lett, 2015)
Activity calls are given as the source filed them. The calls are words filed in the database; no cut-off is given here.

How the values were obtained:
[1] = molecular target: T1, Glucose-dependent insulinotropic receptor (Homo sapiens, UniProt Q8TDV5); experiment: Agonist activity at human GPR119 by HTRF cAMP assay; type: functional
T1 sequence (Q8TDV5 whole entry): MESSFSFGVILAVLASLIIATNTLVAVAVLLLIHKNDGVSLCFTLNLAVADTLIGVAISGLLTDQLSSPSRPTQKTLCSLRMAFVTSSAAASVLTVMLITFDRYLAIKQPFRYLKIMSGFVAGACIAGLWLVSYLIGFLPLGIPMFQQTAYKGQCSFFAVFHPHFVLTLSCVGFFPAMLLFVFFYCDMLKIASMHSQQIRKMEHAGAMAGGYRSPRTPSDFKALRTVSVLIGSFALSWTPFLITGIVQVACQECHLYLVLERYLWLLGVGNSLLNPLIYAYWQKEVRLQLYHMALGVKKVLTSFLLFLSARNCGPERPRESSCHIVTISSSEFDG

[2] = molecular target: T2, Glucose-dependent insulinotropic receptor (Homo sapiens) (UniProt Q8TDV5); experiment: Agonist activity at human GPR119 by HTRF cAMP assay relative to AR231453; type: functional
T2 sequence (whole entry): T1 sequence (Q8TDV5 whole entry)

[3] = molecular target: T3, Glucose-dependent insulinotropic receptor (Rattus norvegicus, UniProt Q7TQN8); experiment: Agonist activity at rat GPR119 by HTRF cAMP assay; type: functional
T3 sequence (Q7TQN8 whole entry): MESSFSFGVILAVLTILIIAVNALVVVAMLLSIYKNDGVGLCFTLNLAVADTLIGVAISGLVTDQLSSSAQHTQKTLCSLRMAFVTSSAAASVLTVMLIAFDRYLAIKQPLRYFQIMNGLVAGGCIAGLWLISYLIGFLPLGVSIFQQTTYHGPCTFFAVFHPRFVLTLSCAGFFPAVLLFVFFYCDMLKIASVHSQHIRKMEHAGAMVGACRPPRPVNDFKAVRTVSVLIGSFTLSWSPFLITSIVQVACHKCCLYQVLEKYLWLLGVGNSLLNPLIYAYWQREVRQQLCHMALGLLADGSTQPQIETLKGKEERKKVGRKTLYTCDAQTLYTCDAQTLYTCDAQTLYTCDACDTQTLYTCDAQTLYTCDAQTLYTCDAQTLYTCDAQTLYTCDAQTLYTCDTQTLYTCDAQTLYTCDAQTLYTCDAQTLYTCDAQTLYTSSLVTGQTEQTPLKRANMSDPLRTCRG

[4] = molecular target: T4, Glucose-dependent insulinotropic receptor (Rattus norvegicus) (UniProt Q7TQN8); experiment: Agonist activity at rat GPR119 by HTRF cAMP assay relative to AR231453; type: functional
T4 sequence (whole entry): T3 sequence (Q7TQN8 whole entry)

[5] = molecular target: T1, Glucose-dependent insulinotropic receptor; experiment: Agonist activity at human GPR119 by serum shift assay
In short: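 HTRF cAMP read-out with cells plated overnight; growth medium swapped for fetal bovine serum-containing medium. Compounds serially diluted in DMSO, then in PBS with IBMX and 0.1% BSA to 2× concentration (1% DMSO) before addition. Potency compared with and without serum.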

[6] = Half life in human liver microsomes; type: ADME
[7] = Half life in rat liver microsomes; type: ADME
[8] = Half life in mouse liver microsomes; type: ADME
Mus musculus [9] = experiment: Antidiabetic activity in normoglycemic 129SVE mouse assessed as […] administered 30 mins prior to glucose challenge measured over 120 mins by OGTT; type: functional, organism-based
Mus musculus [10] = experiment: In vivo activation of GPR119 in normoglycemic 129SVE mouse assessed as increase in GIP level in plasma at 30 mg/kg, po measured after 45 mins relative to vehicle-treated control; type: functional, organism-based
In short: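 Normoglycemic male 129SVE mice dosed orally (3 and 30 mg/kg); plasma GIP measured 45 min after dosing versus vehicle-treated controls; AR231453 at 30 mg/kg as reference agonist.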

Mus musculus [11] = experiment: Antidiabetic activity in normoglycemic 129SVE mouse assessed as suppression of plasma glucose AUC at 3 mg/kg, po administered 30 mins prior to glucose challenge measured over 120 mins by OGTT; type: functional, organism-based
Rattus norvegicus [12] = experiment: Antidiabetic activity in Zucker diabetic fatty rat assessed as suppression of plasma glucose AUC at 3 mg/kg administered 60 mins prior to glucose challenge by OGTT relative to vehicle-treated control; type: functional
Rattus norvegicus [13] = species on record: Rattus norvegicus; experiment: Toxicity in rat assessed as physical mobility impairment; type: organism-based; conditions: in vivo

Structure (SMILES) | EC50 [1] | Emax [2] | EC50 [3] | Emax [4] | other results
Cc1nc(O[C@H]2CC[C@H](OC3CCN(C(=O)OC(C)(C)C)CC3)CC2)ccc1C(=O)N(C)C | 0.262 µM | 121% | 0.4 µM | 111% | 
CC(C)OC(=O)N1CCC(O[C@H]2CC[C@H](Oc3cnc(S(C)(=O)=O)cn3)CC2)CC1 | 0.0137 µM | 110% | 0.119 µM | 120% | EC50 [5]: 0.0927 µM; half-life [6]: > 1 h; half-life [7]: > 1 h; half-life [8]: > 1 h
CC(C)(C)OC(=O)N1CCC(OC2CCCC(Oc3ccc(S(C)(=O)=O)cc3)C2)CC1 (mixture of isomers) | > 100 µM |  |  |  | 
CS(=O)(=O)c1cnc(O[C@H]2CC[C@H](OC3CCN(CC(F)(F)F)CC3)CC2)cn1 | 0.776 µM | 91% | 1.96 µM | 105% | 
CS(=O)(=O)c1cnc(O[C@H]2CC[C@H](OC3CCN(C(=O)Oc4ccccc4)CC3)CC2)cn1 | 0.0096 µM | 116% | 0.0718 µM | 104% | 
CC(C)c1noc(C2CCN(c3ncnc(Nc4ccc(S(C)(=O)=O)cc4F)c3[N+](=O)[O-])CC2)n1 |  |  |  |  | Activity (Mus musculus [10]): Active
CC(C)(C)OC(=O)N1CCC(O[C@H]2CC[C@H](Oc3ccc(S(C)(=O)=O)c(F)c3)CC2)CC1 | 0.052 µM | 106% | 0.167 µM | 109% | 
Cc1nc(S(C)(=O)=O)ccc1Oc1ncnc(OC2CCN(C(=O)OC3(C)CC3)CC2)c1F |  | 94% |  | 93% | 
CS(=O)(=O)c1cnc(O[C@H]2CC[C@H](OC3CCN(CC4(F)CCCC4)CC3)CC2)cn1 | 0.101 µM |  | 0.922 µM | 119% | 
COc1c(Nc2ccc(S(C)(=O)=O)nc2C)ncnc1OC1CCN(C(=O)OC(C)C)CC1 |  | 75% |  | 89% | 
Cc1nc(S(C)(=O)=O)ccc1O[C@H]1CC[C@H](OC2CCN(C(=O)OC(C)C)CC2)CC1 | 0.011 µM | 108% | 0.089 µM | 114% | 
CS(=O)(=O)c1cnc(O[C@H]2CC[C@H](OC3CCN(C(=O)OC(CF)CF)CC3)CC2)cn1 | 0.0651 µM | 114% | 0.467 µM | 128% | half-life [6]: > 1 h; half-life [7]: > 1 h; half-life [8]: > 1 h
CC(C)S(=O)(=O)c1cnc(O[C@H]2CC[C@H](OC3CCN(C(=O)OC(C)(C)C)CC3)CC2)cn1 | 0.0185 µM | 109% | 0.054 µM | 128% | 
CC(C)(C)OC(=O)N1CCC(O[C@H]2CC[C@H](Oc3ccc(S(C)(=O)=O)nn3)CC2)CC1 | 0.651 µM | 97% | 1.16 µM | 86% | 
CS(=O)(=O)c1cnc(O[C@H]2CC[C@H](OC3CCN(C(=O)C4(C(F)(F)F)CCCC4)CC3)CC2)cn1 | 0.0384 µM | 95% | 0.108 µM | 124% | 
N[C@@H](CC(=O)N1CCn2c(nnc2C(F)(F)F)C1)Cc1cc(F)c(F)cc1F [SITAGLIPTIN] |  |  |  |  | Activity (Mus musculus [11]): Active; Activity (Rattus norvegicus [12]): 57%
CS(=O)(=O)c1cnc(O[C@H]2CC[C@H](OC3CCN(C(=O)OC(C(F)(F)F)C(F)(F)F)CC3)CC2)cn1 | 0.0012 µM | 104% | 0.0109 µM | 121% | EC50 [5]: 0.0452 µM; half-life [6]: > 1 h; half-life [7]: > 1 h; half-life [8]: > 1 h; Activity (Rattus norvegicus [13]): Dose-dependent effect

Further lines, with some results ahead:

EC50 [1] | Emax [2] | EC50 [3] | Emax [4] | Structure (SMILES) | other results
0.0259 µM | 118% | 0.138 µM | 123% | CC1(OC(=O)N2CCC(O[C@H]3CC[C@H](Oc4cnc(S(C)(=O)=O)cn4)CC3)CC2)CC1 | 
0.0488 µM | 37% | 0.101 µM | 88% | CS(=O)(=O)c1cnc(O[C@H]2CC[C@H](OC3CCN(CC4(C(F)(F)F)CCCC4)CC3)CC2)cn1 | 
0.0368 µM | 108% | 0.317 µM | 115% | C[C@H](CF)OC(=O)N1CCC(O[C@H]2CC[C@H](Oc3cnc(S(C)(=O)=O)cn3)CC2)CC1 | 
0.0085 µM | 113% | 0.061 µM | 119% | CC(C)(C)OC(=O)N1CCC(O[C@H]2CC[C@H](Oc3ccc(S(C)(=O)=O)cc3F)CC2)CC1 | EC50 [5]: 0.227 µM
> 0.2 µM |  |  |  | CC(C)(C)OC(=O)N1CCC(OC2CCC(Oc3ccc(S(C)(=O)=O)cc3)CC2)CC1 (mixture of isomers) | 
0.0048 µM | 112% | 0.0499 µM | 125% | C[C@H](OC(=O)N1CCC(O[C@H]2CC[C@H](Oc3cnc(S(C)(=O)=O)cn3)CC2)CC1)C(F)(F)F | EC50 [5]: 0.053 µM; half-life [6]: > 1 h; half-life [7]: > 1 h; half-life [8]: > 1 h; Activity (Mus musculus [9]): inactive
0.427 µM | 105% | 1.5 µM | 109% | CS(=O)(=O)c1cnc(O[C@H]2CC[C@H](OC3CCN(C(=O)OC4CCOC4)CC3)CC2)cn1 (stereo not given in full) | 
 | 120% | 1.39 µM | 121% | CC(C)(C)OC(=O)N1CCC(O[C@H]2CC[C@@H](Oc3ccc(S(C)(=O)=O)cc3)CC2)CC1 | 
0.0083 µM | 110% | 0.0284 µM | 100% | CC(C)(C)OC(=O)N1CCC(O[C@H]2CC[C@H](Oc3cnc(C#N)cn3)CC2)CC1 | EC50 [5]: 0.144 µM
0.013 µM | 101% | 0.201 µM | 125% | CC(C)OC(=O)N1CCC(O[C@H]2CC[C@H](Oc3ccc(S(C)(=O)=O)nc3)CC2)CC1 | 
0.0311 µM | 105% | 0.356 µM | 123% | C[C@@H](CF)OC(=O)N1CCC(O[C@H]2CC[C@H](Oc3cnc(S(C)(=O)=O)cn3)CC2)CC1 | 
0.0059 µM | 110% | 0.064 µM | 110% | CC(C)(C)OC(=O)N1CCC(O[C@H]2CC[C@H](Oc3cnc(S(C)(=O)=O)cn3)CC2)CC1 | EC50 [5]: 0.094 µM
0.0053 µM | 107% | 0.0669 µM | 126% | CCC(F)(F)C(=O)N1CCC(O[C@H]2CC[C@H](Oc3cnc(S(C)(=O)=O)cn3)CC2)CC1 | EC50 [5]: 0.0287 µM; half-life [6]: > 1 h; half-life [7]: > 1 h; half-life [8]: 0.05 h
0.107 µM | 107% | 1.38 µM | 140% | CS(=O)(=O)c1cnc(O[C@H]2CC[C@H](OC3CCN(C(=O)C4(C(F)(F)F)CC4)CC3)CC2)cn1 | 
0.0548 µM | 96% | 0.08 µM | 99% | CS(=O)(=O)c1cnc(O[C@H]2CC[C@H](OC3CCN(CC4(C(F)(F)F)CCC4)CC3)CC2)cn1 | 
0.0086 µM | 116% | 0.045 µM | 106% | CC(C)(C)OC(=O)N1CCC(O[C@H]2CC[C@H](Oc3ccc(C#N)cc3)CC2)CC1 | EC50 [5]: 0.334 µM
0.0161 µM | 115% | 0.094 µM | 120% | CC(C)(C)OC(=O)N1CCC(O[C@H]2CC[C@H](Oc3ccc(S(C)(=O)=O)cc3)CC2)CC1 | 
0.0626 µM | 116% | 0.163 µM | 124% | CS(=O)(=O)c1cnc(O[C@H]2CC[C@H](OC3CCN(CC4(C(F)(F)F)CC4)CC3)CC2)cn1 | half-life [6]: 0.35 h; half-life [7]: > 1 h; half-life [8]: 0.617 h
0.047 µM | 111% | 0.11 µM | 108% | CC(C)(C)OC(=O)N1CCC(O[C@H]2CC[C@H](Oc3ccc(S(C)(=O)=O)cn3)CC2)CC1 | 
